Laboratory results published in ChEMBL document CHEMBL5058577, “EUbOPEN Chemogenomics Library 2 (Multiplex)” (2022).

System: Fibroblast
Test: Multiplex assay against human fibroblast
Format: toxicity, cell-based
Summary of the method: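 Per cents of healthy-nucleus cells form the tubulin, mitochondrial-mass and membrane-permeability phenotype values. Live cells were stained at seeding with Hoechst33342, BioTracker Green Microtubule Cytoskeleton Dye, MitoTracker Red and Annexin V Alexa Fluor 680. After compound addition they were imaged on a CQ1 microscope at 37°C and 5% CO2, and CellPathfinder machine-learning gating split them into Hoechst high-intensity objects or normal cells, normal cells into healthy, pyknosed or fragmented nuclei, and pyknosed cells into mitotic or apoptotic.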

[1] = 12 h, 1 µM, compound concentration 1 uM, replicate 1
[2] = 12 h, 1 µM, compound concentration 1 uM, replicate 2
[3] = 12 h, 10 µM, compound concentration 10 uM, replicate 1
[4] = 12 h, 10 µM, compound concentration 10 uM, replicate 2
[5] = 24 h, 1 µM, compound concentration 1 uM, replicate 1
[6] = 24 h, 1 µM, compound concentration 1 uM, replicate 2
[7] = 24 h, 10 µM, compound concentration 10 uM, replicate 1
[8] = 24 h, 10 µM, compound concentration 10 uM, replicate 2
[9] = 48 h, 1 µM, compound concentration 1 uM, replicate 1
[10] = 48 h, 1 µM, compound concentration 1 uM, replicate 2
[11] = 48 h, 10 µM, compound concentration 10 uM, replicate 1
[12] = 48 h, 10 µM, compound concentration 10 uM, replicate 2

SMILES: C[C@@H]1CC(=O)Nc2cccc(-c3ccc4c(c3)c(-c3cnn(C)c3)nn4C)c2N1
- Population Apoptotic (%) [1]: 38%
- Population Fragmented Nuclei (%) [1]: 20%
- Population Healthy Nuclei (%) [1]: 63%
- Population Hoechst High Intensity Objects (%) [1]: 1%
- Population Membrane Permeable-Phenotype (%) [1]: 0%
- Population Mitochondria Different-Phenotype (%) [1]: 4%
- Population Mitotic Cells (%) [1]: 61%
- Population Normal (%) [1]: 98%
- Population Pyknosed Nuclei (%) [1]: 15%
- Population Tubulin-Different-Phenotype (%) [1]: 31%
- Total Cell Count [1]: 115
- Population Fragmented Nuclei (%) [2]: 26%
- Population Healthy Nuclei (%) [2]: 47%
- Population Hoechst High Intensity Objects (%) [2]: 5%
- Population Membrane Permeable-Phenotype (%) [2]: 8%
- Population Mitochondria Different-Phenotype (%) [2]: 12%
- Population Normal (%) [2]: 94%
- Population Pyknosed Nuclei (%) [2]: 26%
- Population Tubulin-Different-Phenotype (%) [2]: 51%
- Total Cell Count [2]: 105
- Population Apoptotic (%) [3]: 40%
- Population Fragmented Nuclei (%) [3]: 17%
- Population Healthy Nuclei (%) [3]: 65%
- Population Hoechst High Intensity Objects (%) [3]: 5%
- Population Membrane Permeable-Phenotype (%) [3]: 1%
- Population Mitochondria Different-Phenotype (%) [3]: 19%
- Population Mitotic Cells (%) [3]: 59%
- Population Normal (%) [3]: 94%
- Population Pyknosed Nuclei (%) [3]: 17%
- Population Tubulin-Different-Phenotype (%) [3]: 63%
- Total Cell Count [3]: 161
- Population Apoptotic (%) [4]: 30%
- Population Fragmented Nuclei (%) [4]: 11%
- Population Healthy Nuclei (%) [4]: 58%
- Population Hoechst High Intensity Objects (%) [4]: 6%
- Population Membrane Permeable-Phenotype (%) [4]: 7%
- Population Mitochondria Different-Phenotype (%) [4]: 5%
- Population Mitotic Cells (%) [4]: 69%
- Population Normal (%) [4]: 93%
- Population Pyknosed Nuclei (%) [4]: 30%
- Population Tubulin-Different-Phenotype (%) [4]: 68%
- Total Cell Count [4]: 126
- Population Apoptotic (%) [5]: 57%
- Population Fragmented Nuclei (%) [5]: 16%
- Population Healthy Nuclei (%) [5]: 67%
- Population Hoechst High Intensity Objects (%) [5]: 2%
- Population Membrane Permeable-Phenotype (%) [5]: 2%
- Population Mitochondria Different-Phenotype (%) [5]: 5%
- Population Mitotic Cells (%) [5]: 42%
- Population Normal (%) [5]: 97%
- Population Pyknosed Nuclei (%) [5]: 15%
- Population Tubulin-Different-Phenotype (%) [5]: 33%
- Total Cell Count [5]: 122
- Population Apoptotic (%) [6]: 35%
- Population Fragmented Nuclei (%) [6]: 29%
- Population Healthy Nuclei (%) [6]: 50%
- Population Hoechst High Intensity Objects (%) [6]: 7%
- Population Membrane Permeable-Phenotype (%) [6]: 11%
- Population Mitochondria Different-Phenotype (%) [6]: 9%
- Population Mitotic Cells (%) [6]: 65%
- Population Normal (%) [6]: 92%
- Population Pyknosed Nuclei (%) [6]: 19%
- Population Tubulin-Different-Phenotype (%) [6]: 60%
- Total Cell Count [6]: 112
- Population Apoptotic (%) [7]: 75%
- Population Fragmented Nuclei (%) [7]: 19%
- Population Healthy Nuclei (%) [7]: 69%
- Population Hoechst High Intensity Objects (%) [7]: 10%
- Population Membrane Permeable-Phenotype (%) [7]: 0%
- Population Mitochondria Different-Phenotype (%) [7]: 15%
- Population Mitotic Cells (%) [7]: 25%
- Population Normal (%) [7]: 89%
- Population Pyknosed Nuclei (%) [7]: 11%
- Population Tubulin-Different-Phenotype (%) [7]: 66%
- Total Cell Count [7]: 158
- Population Apoptotic (%) [8]: 42%
- Population Fragmented Nuclei (%) [8]: 13%
- Population Healthy Nuclei (%) [8]: 57%
- Population Hoechst High Intensity Objects (%) [8]: 5%
- Population Membrane Permeable-Phenotype (%) [8]: 1%
- Population Mitochondria Different-Phenotype (%) [8]: 4%
- Population Mitotic Cells (%) [8]: 57%
- Population Normal (%) [8]: 94%
- Population Pyknosed Nuclei (%) [8]: 29%
- Population Tubulin-Different-Phenotype (%) [8]: 76%
- Total Cell Count [8]: 119
- Population Apoptotic (%) [9]: 50%
- Population Fragmented Nuclei (%) [9]: 25%
- Population Healthy Nuclei (%) [9]: 60%
- Population Hoechst High Intensity Objects (%) [9]: 5%
- Population Membrane Permeable-Phenotype (%) [9]: 1%
- Population Mitochondria Different-Phenotype (%) [9]: 6%
- Population Mitotic Cells (%) [9]: 50%
- Population Normal (%) [9]: 94%
- Population Pyknosed Nuclei (%) [9]: 14%
- Population Tubulin-Different-Phenotype (%) [9]: 21%
- Total Cell Count [9]: 114
- Population Apoptotic (%) [10]: 30%
- Population Fragmented Nuclei (%) [10]: 36%
- Population Healthy Nuclei (%) [10]: 50%
- Population Hoechst High Intensity Objects (%) [10]: 2%
- Population Membrane Permeable-Phenotype (%) [10]: 12%
- Population Mitochondria Different-Phenotype (%) [10]: 8%
- Population Mitotic Cells (%) [10]: 69%
- Population Normal (%) [10]: 97%
- Population Pyknosed Nuclei (%) [10]: 13%
- Population Tubulin-Different-Phenotype (%) [10]: 60%
- Total Cell Count [10]: 102
- Population Apoptotic (%) [11]: 92%
- Population Fragmented Nuclei (%) [11]: 17%
- Population Healthy Nuclei (%) [11]: 73%
- Population Hoechst High Intensity Objects (%) [11]: 3%
- Population Membrane Permeable-Phenotype (%) [11]: 0%
- Population Mitochondria Different-Phenotype (%) [11]: 19%
- Population Mitotic Cells (%) [11]: 7%
- Population Normal (%) [11]: 96%
- Population Pyknosed Nuclei (%) [11]: 8%
- Population Tubulin-Different-Phenotype (%) [11]: 68%
- Total Cell Count [11]: 162
- Population Apoptotic (%) [12]: 60%
- Population Healthy Nuclei (%) [12]: 62%
- Population Hoechst High Intensity Objects (%) [12]: 4%
- Population Membrane Permeable-Phenotype (%) [12]: 6%
- Population Mitochondria Different-Phenotype (%) [12]: 2%
- Population Mitotic Cells (%) [12]: 39%
- Population Normal (%) [12]: 95%
- Population Pyknosed Nuclei (%) [12]: 19%
- Population Tubulin-Different-Phenotype (%) [12]: 69%
- Total Cell Count [12]: 122
